# Assay results published in ChEMBL document CHEMBL1153852, “Steroidal lactones as inhibitors of 17beta-hydroxysteroid dehydrogenase type 5: chemical synthesis, enzyme inhibitory activity, and assessment of estrogenic and androgenic activities” (Eur J Med Chem, 2009).
# Active and inactive are the calls of the source. No cut-off for these calls is given here.
# How the values were obtained:
# [1] = target: T1, 17-beta-hydroxysteroid dehydrogenase type 2 (Homo sapiens) (UniProt P37059); experiment: Inhibition of human 17beta-HSD2 expressed in HEK293 cells assessed as enzyme-mediated transformation of [14C]-testosterone in to [14C]-4-androstene-3,17-dione at 0.1 uM; assay type: cell-based
# T1 sequence (whole entry): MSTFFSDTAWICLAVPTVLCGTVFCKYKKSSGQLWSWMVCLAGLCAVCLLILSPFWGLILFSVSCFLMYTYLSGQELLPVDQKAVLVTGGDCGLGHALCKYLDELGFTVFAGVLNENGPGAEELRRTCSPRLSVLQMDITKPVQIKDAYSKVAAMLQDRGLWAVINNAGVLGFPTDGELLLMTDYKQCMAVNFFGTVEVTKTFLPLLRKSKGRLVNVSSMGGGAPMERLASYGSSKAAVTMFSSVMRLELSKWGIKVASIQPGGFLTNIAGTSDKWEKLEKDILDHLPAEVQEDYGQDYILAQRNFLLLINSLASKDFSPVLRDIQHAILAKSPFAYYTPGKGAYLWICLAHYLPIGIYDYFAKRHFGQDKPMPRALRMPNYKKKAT
# [2] = target: T2, Androgen receptor (Rattus norvegicus) (UniProt P15207); experiment: Binding affinity to rat ventral prostate androgen receptor at 0.1 uM; assay type: tissue-based; conditions: Prostate gland
# T2 sequence (whole entry): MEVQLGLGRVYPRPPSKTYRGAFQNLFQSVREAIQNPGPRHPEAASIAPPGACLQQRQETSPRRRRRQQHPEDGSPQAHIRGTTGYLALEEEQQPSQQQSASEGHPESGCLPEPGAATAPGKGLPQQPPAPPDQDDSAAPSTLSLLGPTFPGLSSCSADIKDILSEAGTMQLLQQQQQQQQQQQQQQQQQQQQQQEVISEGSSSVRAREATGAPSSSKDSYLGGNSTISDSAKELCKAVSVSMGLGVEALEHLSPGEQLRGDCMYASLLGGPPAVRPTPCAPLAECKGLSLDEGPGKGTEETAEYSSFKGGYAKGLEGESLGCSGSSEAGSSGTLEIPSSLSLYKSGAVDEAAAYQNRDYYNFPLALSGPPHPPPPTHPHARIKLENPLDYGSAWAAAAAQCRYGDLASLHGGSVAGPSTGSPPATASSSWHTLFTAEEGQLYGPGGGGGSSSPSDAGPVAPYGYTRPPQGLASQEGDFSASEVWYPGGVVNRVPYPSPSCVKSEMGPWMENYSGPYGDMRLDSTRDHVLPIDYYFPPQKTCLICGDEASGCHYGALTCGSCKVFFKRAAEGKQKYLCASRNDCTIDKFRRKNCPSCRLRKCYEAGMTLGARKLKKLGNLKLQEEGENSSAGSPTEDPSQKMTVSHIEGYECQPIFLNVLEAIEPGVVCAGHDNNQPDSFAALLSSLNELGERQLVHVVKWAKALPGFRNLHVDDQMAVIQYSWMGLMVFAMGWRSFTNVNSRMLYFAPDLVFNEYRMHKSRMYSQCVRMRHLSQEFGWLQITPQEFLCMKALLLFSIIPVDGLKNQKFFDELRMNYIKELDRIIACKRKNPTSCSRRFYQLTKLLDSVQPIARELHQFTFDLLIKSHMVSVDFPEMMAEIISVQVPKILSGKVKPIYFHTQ
# [3] = target: T3, Glucocorticoid receptor (Rattus norvegicus) (UniProt P06536); experiment: Binding affinity to rat liver glucocorticoid receptor at 10 uM
# T3 sequence (whole entry): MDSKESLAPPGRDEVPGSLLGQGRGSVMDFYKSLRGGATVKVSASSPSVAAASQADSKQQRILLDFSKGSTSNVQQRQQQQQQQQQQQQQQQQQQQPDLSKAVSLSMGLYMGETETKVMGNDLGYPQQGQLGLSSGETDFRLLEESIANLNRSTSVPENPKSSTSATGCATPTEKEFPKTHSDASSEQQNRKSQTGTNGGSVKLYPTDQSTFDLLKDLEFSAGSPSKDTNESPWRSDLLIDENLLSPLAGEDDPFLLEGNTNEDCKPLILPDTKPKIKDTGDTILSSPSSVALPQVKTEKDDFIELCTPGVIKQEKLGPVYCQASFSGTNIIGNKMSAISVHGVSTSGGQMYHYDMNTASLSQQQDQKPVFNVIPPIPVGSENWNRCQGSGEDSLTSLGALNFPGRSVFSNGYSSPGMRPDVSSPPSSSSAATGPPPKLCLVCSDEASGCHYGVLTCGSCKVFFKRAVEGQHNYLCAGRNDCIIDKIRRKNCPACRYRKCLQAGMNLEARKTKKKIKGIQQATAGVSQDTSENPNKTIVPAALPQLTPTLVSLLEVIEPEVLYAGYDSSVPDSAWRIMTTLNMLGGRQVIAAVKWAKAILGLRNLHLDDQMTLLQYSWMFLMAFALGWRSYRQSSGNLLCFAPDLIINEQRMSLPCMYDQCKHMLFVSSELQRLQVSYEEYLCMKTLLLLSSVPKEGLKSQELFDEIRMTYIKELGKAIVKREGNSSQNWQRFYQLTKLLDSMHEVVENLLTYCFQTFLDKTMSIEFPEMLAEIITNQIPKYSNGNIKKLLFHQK
# How it was run: (§1)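 Rat liver glucocorticoid receptor competitive binding, reported as % binding. Bound and free steroid are separated by dextran-coated charcoal adsorption instead of protamine sulfate precipitation.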
# [4] = target: T1, 17-beta-hydroxysteroid dehydrogenase type 2 (Homo sapiens); experiment: Inhibition of human 17beta-HSD2 expressed in HEK293 cells assessed as enzyme-mediated transformation of [14C]-testosterone in to [14C]-4-androstene-3,17-dione at 1 uM; assay type: cell-based
# [5] = target: T2, Androgen receptor (Rattus norvegicus); experiment: Binding affinity to rat ventral prostate androgen receptor at 1 uM; assay type: tissue-based; conditions: Prostate gland
# [6] = target: T4, 17-beta-hydroxysteroid dehydrogenase type 3 (Homo sapiens) (UniProt P37058); experiment: Inhibition of human 17beta-HSD3 expressed in HEK293 cells assessed as enzyme-mediated transformation of [14C]-4-androstene-3,17-dione in to [14C]-testosterone at 0.1 uM; assay type: cell-based
# T4 sequence (whole entry): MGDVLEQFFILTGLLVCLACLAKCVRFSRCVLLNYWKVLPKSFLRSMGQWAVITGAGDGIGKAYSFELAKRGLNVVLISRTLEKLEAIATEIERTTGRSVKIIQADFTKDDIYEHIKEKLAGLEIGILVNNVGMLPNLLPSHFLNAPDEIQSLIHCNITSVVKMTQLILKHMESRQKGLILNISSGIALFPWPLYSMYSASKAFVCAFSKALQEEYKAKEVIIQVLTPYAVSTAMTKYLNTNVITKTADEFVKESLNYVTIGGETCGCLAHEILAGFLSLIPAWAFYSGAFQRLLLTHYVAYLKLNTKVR
# [7] = target: T3, Glucocorticoid receptor (Rattus norvegicus); experiment: Binding affinity to rat liver glucocorticoid receptor at 1 uM; how it was run: as §1
Structure (SMILES),Activity [1],Activity [2],Activity [3],Activity [4],Activity [5],inhibition [6],Activity [7]
CC1(C)CC[C@@]2(CC[C@H]3[C@@H]4CCc5cc(O)ccc5[C@H]4CC[C@@]32C)OC1=O,inactive,0%,24%,inactive,–,–,–
CC1(C)CC[C@@]2(CC[C@H]3[C@@H]4CCc5ccccc5[C@H]4CC[C@@]32C)OC1=O,–,–,–,–,0%,25%,0%
